From ChEMBL document CHEMBL3098000, “Imatinib analogs as potential agents for PET imaging of Bcr-Abl and c-KIT expression at a kinase level” (Bioorg Med Chem, 2014) come the findings set out here.

In data set [1] the test system is K562. Nature of the data set: Drug uptake in human K562 cells expressing Bcr-Abl after 30 mins. Format: ADME, cell-based. Particulars: k562, 0.5 h; call rule not given here.
Data set [2] has as its system Tumour. The experiment in a line: Drug uptake in tumor of mouse xenografted with human K562 cells expressing Bcr-Abl at 100 uCi, iv after 60 to 120 mins by PET analysis. The note with it: in vivo. Format: ADME, organism-based, Neoplasm. Put shortly: (§1)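 Nude mice carried K562, U87 or U87WT tumor cells injected in Matrigel (200 μl) into the dorsal shoulder areas. [18F]STI-571, labeled by nucleophilic substitution, was given at 100 μCi/mouse i.v. MicroPET imaging was done at 30, 60 and 90 min, with images also shown at 60 and 120 min. Some mice were sacrificed at 60 or 90 min for tissue sampling and autoradiography.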
(Xenograft models place foreign cells or tissue in a host animal.)

Data set [3] concerns Liver. The experiment in a line: Drug uptake in liver of mouse xenografted with human K562 cells expressing Bcr-Abl at 100 uCi, iv after 60 to 120 mins by PET analysis. The note with it: in vivo. Format: ADME, organism-based. In short, it runs like this: as §1
Data set [4] concerns Intestine. The experiment in a line: Drug uptake in intestine of mouse xenografted with human U87 cells at 100 uCi, iv after 60 to 120 mins by PET analysis. Format: ADME, organism-based, U-87MG ATCC. Particulars: in vivo. In short, it runs like this: as §1
Data set [5] concerns Intestine. The experiment in a line: Drug uptake in intestine of mouse xenografted with human U87WT cells expressing human wild type c-KIT at 100 uCi, iv after 60 to 120 mins by PET analysis. Format: ADME, organism-based. Particulars: in vivo. In short, it runs like this:
as §1

Data set [6] can be described thus: Drug uptake in mouse digestive tract xenografted with human U87WT cells expressing human wild type c-KIT at 100 uCi, iv after 15 to 120 mins by PET analysis. Format: ADME, organism-based. The note with it: in vivo. Put shortly:
as §1

Data set [7] is described as follows: Drug uptake in mouse right shoulder xenografted with human K562 cells expressing Bcr-Abl at 100 uCi, iv after 15 to 120 mins by PET analysis. Particulars: in vivo. Format: ADME, organism-based. In short, it runs like this: as §1
Data set [8] in a line: Drug uptake in mouse right shoulder xenografted with human U87WT cells expressing human wild type c-KIT at 100 uCi, iv after 15 to 120 mins by PET analysis. The note with it: in vivo. Format: ADME, organism-based. Put shortly: as §1
Data set [9] in a line: Drug uptake in mouse digestive tract xenografted with human K562 cells expressing Bcr-Abl at 100 uCi, iv after 15 to 120 mins by PET analysis. Format: ADME, organism-based. Particulars: in vivo. Put shortly:
as §1

For data set [10], the system named is Liver. The experiment in a line: Drug uptake in liver of mouse xenografted with human U87 cells at 100 uCi, iv after 60 to 120 mins by PET analysis. The note with it: in vivo. Format: ADME, organism-based, U-87MG ATCC. In short, it runs like this:
as §1

Data set [11] deals with Intestine. The experiment in a line: Drug uptake in intestine of mouse xenografted with human K562 cells expressing Bcr-Abl at 100 uCi, iv after 60 to 120 mins by PET analysis. Format: ADME, organism-based. Particulars: in vivo. In short, it runs like this:
as §1

Data set [12] is described as follows: Drug uptake in mouse right shoulder xenografted with human U87 cells at 100 uCi, iv after 15 to 120 mins by PET analysis. Format: ADME, organism-based, U-87MG ATCC. Particulars: in vivo, in the assay text read “U87WT cells” for “U87 cells”. Put shortly:
as §1

The subject of data set [13] is K562. The experiment in a line: Drug uptake in human K562 cells expressing Bcr-Abl after 30 to 210 mins in presence of unlabelled STI-571. Format: ADME, cell-based.
In data set [14] the test system is K562. The experiment in a line: Drug uptake in human K562 cells expressing Bcr-Abl after 1 to 2 hrs. Format: ADME, cell-based.
Data set [15] concerns K562. The experiment in a line: Drug uptake in human K562 cells expressing Bcr-Abl incubated for 1 to 2 hrs measured after drug washout. Format: ADME, cell-based.
Data set [16] relates to Tumour. Nature of the data set: Drug uptake in tumor of mouse xenografted with human U87WT cells expressing human wild type c-KIT at 100 uCi, iv after 60 to 120 mins by PET analysis. Format: ADME, organism-based, Neoplasm. The note with it: in vivo. Put shortly: as §1
The nature of data set [17]: Drug uptake in human U87WT cells expressing human wild type c-KIT after 1 to 2 hrs. Format: ADME, cell-based. Put shortly: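 Cells were incubated with [18F]STI-571, and tracer accumulation and washout were measured at 1 and 2 h. U87WT cells were made by retroviral transduction of U87 cells with wild-type human c-KIT receptor. Specificity was tested by blocking with excess unlabelled STI-571.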

For data set [18], the system named is Tumour. Nature of the data set: Drug uptake in tumor of mouse xenografted with human U87 cells at 100 uCi, iv after 60 to 120 mins by PET analysis. Format: ADME, organism-based, Neoplasm, U-87MG ATCC. The note with it: in vivo. In short, it runs like this: as §1
Data set [19] relates to Liver. Nature of the data set: Drug uptake in liver of mouse xenografted with human U87WT cells expressing human wild type c-KIT at 100 uCi, iv after 60 to 120 mins by PET analysis. Format: ADME, organism-based. Particulars: in vivo. Put shortly:
as §1

Data set [20] in a line: Drug uptake in human wild-type U87 cells incubated for 1 to 2 hrs measured after drug washout.
Data set [21] can be described thus: Drug uptake in mouse digestive tract xenografted with human U87 cells at 100 uCi, iv after 15 to 120 mins by PET analysis. The note with it: in vivo. Format: ADME, organism-based, U-87MG ATCC. In short, it runs like this:
as §1

Another data set addresses Bcr/Abl fusion protein (Homo sapiens, UniProt P00519). Nature of the data set: Inhibition of Bcr-Abl (unknown origin) phosphorylation by spectrophotometric assay. Format: protein assay.
Data set [22] relates to Intestine. Nature of the data set: Drug uptake in intestine of mouse xenografted with human U87WT cells expressing human wild type c-KIT after 45 mins by PET analysis. Format: ADME, tissue-based. The note with it: in vivo, 0.75 h.
In data set [23] the test system is Intestine. The experiment in a line: Drug uptake in intestine of mouse xenografted with human U87 cells after 45 mins by PET analysis. Format: ADME, U-87MG ATCC. Particulars: in vivo, 0.75 h.
The test system of the next data set is Mus musculus. The experiment in a line: Drug uptake in mouse xenografted with human K562 cells expressing Bcr-Abl after 45 mins by PET analysis. The note with it: in vivo, 0.75 h. Format: ADME, organism-based.

Chain of Bcr/Abl fusion protein (P00519 whole entry, the tested form may be a part): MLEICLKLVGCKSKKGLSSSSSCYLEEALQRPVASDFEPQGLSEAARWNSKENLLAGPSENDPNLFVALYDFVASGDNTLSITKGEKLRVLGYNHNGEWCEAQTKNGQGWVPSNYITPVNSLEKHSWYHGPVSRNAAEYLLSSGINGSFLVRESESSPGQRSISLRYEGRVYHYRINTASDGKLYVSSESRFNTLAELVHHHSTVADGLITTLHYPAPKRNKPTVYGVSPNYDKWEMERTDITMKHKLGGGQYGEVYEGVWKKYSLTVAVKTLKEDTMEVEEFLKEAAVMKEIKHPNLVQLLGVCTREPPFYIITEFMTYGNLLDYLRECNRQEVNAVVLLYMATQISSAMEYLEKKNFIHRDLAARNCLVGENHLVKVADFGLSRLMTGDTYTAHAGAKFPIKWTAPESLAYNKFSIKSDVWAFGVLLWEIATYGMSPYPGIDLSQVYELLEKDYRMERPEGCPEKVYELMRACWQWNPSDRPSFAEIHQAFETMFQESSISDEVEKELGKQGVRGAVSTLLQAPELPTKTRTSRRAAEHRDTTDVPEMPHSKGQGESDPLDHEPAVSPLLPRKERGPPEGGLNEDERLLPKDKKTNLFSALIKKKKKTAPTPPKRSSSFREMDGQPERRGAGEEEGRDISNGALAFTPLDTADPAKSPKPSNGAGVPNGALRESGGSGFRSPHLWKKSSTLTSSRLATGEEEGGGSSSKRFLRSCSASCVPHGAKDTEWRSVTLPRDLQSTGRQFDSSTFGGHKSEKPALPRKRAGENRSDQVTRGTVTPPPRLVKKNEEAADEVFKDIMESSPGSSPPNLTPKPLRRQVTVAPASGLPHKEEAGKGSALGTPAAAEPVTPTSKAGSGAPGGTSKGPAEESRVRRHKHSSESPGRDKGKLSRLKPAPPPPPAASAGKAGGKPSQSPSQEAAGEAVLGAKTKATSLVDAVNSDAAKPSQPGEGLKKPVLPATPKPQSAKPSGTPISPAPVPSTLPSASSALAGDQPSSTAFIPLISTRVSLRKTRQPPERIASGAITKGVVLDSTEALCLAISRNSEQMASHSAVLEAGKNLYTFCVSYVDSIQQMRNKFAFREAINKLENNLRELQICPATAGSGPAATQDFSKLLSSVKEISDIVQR
Chain of Bcr/Abl fusion protein (P11274 whole entry, further chain, the tested form may be a part): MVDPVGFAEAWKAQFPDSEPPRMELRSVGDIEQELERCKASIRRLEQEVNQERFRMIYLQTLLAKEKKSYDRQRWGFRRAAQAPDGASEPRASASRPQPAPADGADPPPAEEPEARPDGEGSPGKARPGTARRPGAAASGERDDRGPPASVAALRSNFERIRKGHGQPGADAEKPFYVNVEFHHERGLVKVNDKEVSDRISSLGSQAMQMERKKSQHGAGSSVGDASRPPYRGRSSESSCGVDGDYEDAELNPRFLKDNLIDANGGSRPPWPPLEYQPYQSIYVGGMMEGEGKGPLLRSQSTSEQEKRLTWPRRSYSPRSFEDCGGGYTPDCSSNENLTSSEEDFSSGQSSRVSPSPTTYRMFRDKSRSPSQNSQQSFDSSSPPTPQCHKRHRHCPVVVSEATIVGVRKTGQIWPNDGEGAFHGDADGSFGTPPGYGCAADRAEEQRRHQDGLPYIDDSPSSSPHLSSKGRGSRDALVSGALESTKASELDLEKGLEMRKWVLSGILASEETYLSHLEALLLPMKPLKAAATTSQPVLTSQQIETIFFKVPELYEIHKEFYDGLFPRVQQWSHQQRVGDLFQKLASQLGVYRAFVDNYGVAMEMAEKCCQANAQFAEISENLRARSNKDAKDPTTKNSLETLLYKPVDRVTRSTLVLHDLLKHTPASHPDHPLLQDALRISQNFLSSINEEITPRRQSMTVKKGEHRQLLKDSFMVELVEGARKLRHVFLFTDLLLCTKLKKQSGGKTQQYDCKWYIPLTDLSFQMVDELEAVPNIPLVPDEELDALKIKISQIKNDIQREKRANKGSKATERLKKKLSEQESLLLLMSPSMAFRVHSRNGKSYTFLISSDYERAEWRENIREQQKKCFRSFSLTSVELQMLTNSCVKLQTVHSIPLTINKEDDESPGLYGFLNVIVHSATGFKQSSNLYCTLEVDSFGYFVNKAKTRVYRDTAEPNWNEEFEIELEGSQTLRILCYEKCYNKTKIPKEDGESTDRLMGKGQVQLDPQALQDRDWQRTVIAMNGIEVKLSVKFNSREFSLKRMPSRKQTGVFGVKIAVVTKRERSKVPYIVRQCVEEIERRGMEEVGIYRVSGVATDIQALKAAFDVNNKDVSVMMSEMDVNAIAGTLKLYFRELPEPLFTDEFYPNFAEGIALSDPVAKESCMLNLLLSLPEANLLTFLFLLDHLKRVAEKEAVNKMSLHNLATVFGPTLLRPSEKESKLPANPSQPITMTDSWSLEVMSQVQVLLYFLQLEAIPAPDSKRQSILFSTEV

With `Cc1ccc(NC(=O)c2ccc(CN3CCN(CC[18F])CC3)cc2)cc1Nc1nccc(-c2cccnc2)n1`, the Drug uptake result (in the data set on K562 [1]; in the data set on Tumour [2]; in the data set on Liver [3]; in the data set on Intestine [4]; with Intestine [5]; in [6]) was “Active” throughout. The Drug uptake result (in data set [7]; in data set [8]; in [9]; in the data set on Liver [10]; in the data set with Intestine [11]; in data set [12]) was “Active” in each case. The Drug uptake entry is recorded as “Not Active” with K562 [13]; “Active” in the data set on K562 [14]; “Active” with K562 [15]; “Active” in the data set with Tumour [16]; “Not Active” in [17]; “Active” in the data set on Tumour [18]. The Drug uptake entry with Liver [19] is on record as “Active”; in data set [20] it was “Not Active”; in data set [21] it was “Active”.
As usually defined, the IC50 is the midpoint of a concentration-inhibition curve. Low values mean greater potency, high ones weaker potency. In the case of `Cc1ccc(NC(=O)c2ccc(CN3CCN(Cc4ccc(I)cc4)CC3)cc2)cc1Nc1nccc(-c2cccnc2)n1`, the concentration for half-maximal inhibition (IC50) against Bcr/Abl fusion protein stood at 739 nM.
Same read-out and setting: for `Cc1ccc(NC(=O)c2ccc(CN3CCN(CCO)CC3)cc2)cc1Nc1nccc(-c2cccnc2)n1` the value was 7080 nM.
With `Cc1ccc(NC(=O)c2ccc(CN3CCN(CCF)CC3)cc2)cc1Nc1nccc(-c2cccnc2)n1`, on Bcr/Abl fusion protein, inhibition was half-maximal at 1380 nM (IC50).
As for `OC[C@H]1O[C@@H](O)[C@H]([18F])[C@@H](O)[C@@H]1O` [FLUDEOXYGLUCOSE-F18], the Drug uptake result in the data set with Intestine [22], with Intestine [23] and with Mus musculus was “Active” throughout.
